From ChEMBL document CHEMBL4680340, “Discovery and structure activity relationship of glyoxamide derivatives as anti-hepatitis B virus agents” (Bioorg Med Chem, 2021)

What was measured:
Hepatitis B virus = test: Antiviral activity against Hepatitis B virus infected in human HePAD38 cells assessed as reduction in viral DNA replication incubated for 7 days by RT-PCR analysis; type: functional, organism-based; conditions: HePAD38, 168 h; for EC90: time 7 day
Procedure, shortened: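 HepAD38 cells seeded and held 2 days at 37 °C, 5% CO2, then washed with PBS; compounds added in duplicate at various concentrations in tetracycline-free medium (from 40 mM stocks). Day 7: total DNA extracted, HBV DNA quantified by real-time PCR; ΔCT against untreated tetracycline-free control; EC50 and EC90 computed.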

[1] = Cytotoxicity against human PBMC cells assessed as reduction in cell viability by MTT assay; type: cell-based
[2] = Cytotoxicity against human CEM cells assessed as reduction in cell viability by MTT assay; type: cell-based; conditions: CEM (CCRF-CEM) cells
[3] = Cytotoxicity against African green monkey Vero cells assessed as reduction in cell viability by MTT assay; type: cell-based; conditions: chlorocebus sabaeus
[4] = Cytotoxicity against human HepG2 cells assessed as reduction in cell viability by MTT assay; type: cell-based
[5] = Therapeutic index, ratio of CC50 for human HepG2 cells to IC50 for Hepatitis B virus infected in human HePAD38 cells; type: toxicity, cell-based; conditions: read-out: Ratio CC50/IC50

In the case of `Cn1cc(C(=O)C(=O)NCC#N)cc1C(=O)Nc1ccc(F)c(F)c1`, the EC50 (Hepatitis B virus) is reported as 5.16 µM, the EC90 (Hepatitis B virus) is reported as 10 µM and the CC50 [1] is reported as greater than 100 µM. It also gave a CC50 [2] greater than 100 µM, a CC50 [3] of 91.4 µM and a CC50 [4] greater than 100 µM.
In the case of `O=C(Nc1ccc(F)c(F)c1)c1cc(S(=O)(=O)N2CC(F)(F)C2)ccc1F`, the EC50 (Hepatitis B virus) is reported as 1.2 µM and the EC90 (Hepatitis B virus) is reported as 6.3 µM.
For `C#CCNC(=O)C(=O)c1cc(C(=O)Nc2ccc(F)c(F)c2)n(C)c1`, the EC50 (Hepatitis B virus) was 5.6 µM, the EC90 (Hepatitis B virus) was greater than 10 µM and the CC50 [1] was 57.9 µM. For the same compound, the CC50 [2] was 70.3 µM, the CC50 [3] was 89 µM and the CC50 [4] was greater than 100 µM.
`Cc1c(C(=O)C(=O)Nc2nc3ccccc3[nH]2)c(C)n(C)c1C(=O)Nc1ccc(F)c(F)c1` gave an EC50 (Hepatitis B virus) of 0.21 µM, an EC90 (Hepatitis B virus) of 3.44 µM and a CC50 [1] of 90 µM. For the same compound, the CC50 [2] was 35.8 µM, the CC50 [3] was 46.9 µM and the CC50 [4] was 74.9 µM.
With `C#CCNC(=O)C(=O)c1c(C)c(C(=O)Nc2ccc(F)c(F)c2)n(C)c1C` the EC50 (Hepatitis B virus) was 0.003 µM, the EC90 (Hepatitis B virus) was 0.014 µM and the CC50 [1] was greater than 100 µM. The CC50 [2] was greater than 100 µM, the CC50 [3] was 46.4 µM and the CC50 [4] was greater than 100 µM. The selectivity ratio [5] was greater than 33300.
`Cc1c(C(=O)C(=O)Nc2nccs2)c(C)n(C)c1C(=O)Nc1ccc(F)c(F)c1` showed an EC50 (Hepatitis B virus) of 0.006 µM, an EC90 (Hepatitis B virus) of 0.03 µM and a CC50 [1] greater than 100 µM. The CC50 [2] was 26.8 µM, the CC50 [3] was greater than 100 µM and the CC50 [4] was 83.9 µM.
`C=CCNC(=O)C(=O)c1cc(C(=O)Nc2ccc(F)c(F)c2)n(C)c1` showed an EC50 (Hepatitis B virus) of 0.09 µM, an EC90 (Hepatitis B virus) of 3.05 µM and a CC50 [1] greater than 100 µM. For the same compound, the CC50 [2] was greater than 100 µM, the CC50 [3] was 68.1 µM and the CC50 [4] was greater than 100 µM.
Compound `CCOC(=O)C1=C(CN2CCOCC2)NC(c2nccs2)=NC1c1ccc(F)cc1Br` (centres undefined) has an EC50 (Hepatitis B virus) of 0.08 µM and an EC90 (Hepatitis B virus) of 0.28 µM.
In the case of `Cc1c(C(=O)C(=O)NCc2nccn2C)c(C)n(C)c1C(=O)Nc1ccc(F)c(F)c1`, the EC50 (Hepatitis B virus) is reported as 0.01 µM, the EC90 (Hepatitis B virus) is reported as 0.17 µM and the CC50 [1] is reported as greater than 100 µM. For the same compound, the CC50 [2] was 46.9 µM, the CC50 [3] was 50.6 µM and the CC50 [4] was 34.7 µM.
Compound `Cn1cc(C(=O)C(=O)Nc2ccccc2)cc1C(=O)Nc1ccc(F)c(F)c1` has an EC50 (Hepatitis B virus) of 0.08 µM, an EC90 (Hepatitis B virus) of 1.8 µM and a CC50 [1] greater than 100 µM. For the same compound, the CC50 [2] was greater than 100 µM, the CC50 [3] was 13.4 µM and the CC50 [4] was greater than 100 µM.
Work on `Cn1cc(C(=O)C(=O)N2CCOCC2)cc1C(=O)Nc1ccc(F)c(F)c1` yielded an EC50 (Hepatitis B virus) of 1.1 µM, an EC90 (Hepatitis B virus) of 4.62 µM and a CC50 [1] greater than 100 µM. For the same compound, the CC50 [2] was greater than 100 µM, the CC50 [3] was 41.9 µM and the CC50 [4] was 93.9 µM.
With `Nc1ccn([C@@H]2CS[C@H](CO)O2)c(=O)n1` [LAMIVUDINE] the EC50 (Hepatitis B virus) was 0.41 µM, the EC90 (Hepatitis B virus) was 1.65 µM and the CC50 [1] was greater than 100 µM. It also gave a CC50 [2] greater than 100 µM, a CC50 [3] greater than 100 µM and a CC50 [4] greater than 100 µM.
Work on `Cc1c(C(=O)C(=O)NCc2ccccn2)c(C)n(C)c1C(=O)Nc1ccc(F)c(F)c1` yielded an EC50 (Hepatitis B virus) of 0.16 µM, an EC90 (Hepatitis B virus) of 2.02 µM and a CC50 [1] greater than 100 µM. For the same compound, the CC50 [2] was 38.4 µM, the CC50 [3] was 9.6 µM and the CC50 [4] was 7.2 µM.
Compound `Cc1c(C(=O)C(=O)N2CCN(C)CC2)c(C)n(C)c1C(=O)Nc1ccc(F)c(F)c1` has an EC50 (Hepatitis B virus) of 0.005 µM, an EC90 (Hepatitis B virus) of 0.1 µM and a CC50 [1] of no less than 100 µM. For the same compound, the CC50 [2] was 24.7 µM, the CC50 [3] was no less than 100 µM and the CC50 [4] was 95.4 µM.
`CCN(CC)C(=O)C(=O)c1c(C)c(C(=O)Nc2ccc(F)c(F)c2)n(C)c1C` gave an EC50 (Hepatitis B virus) of 0.58 µM, an EC90 (Hepatitis B virus) of 5.64 µM and a CC50 [1] of 91.7 µM. For the same compound, the CC50 [2] was 16.8 µM, the CC50 [3] was greater than 100 µM and the CC50 [4] was 89.9 µM.
With `Cn1cc(C(=O)C(=O)N2CC(F)(F)C2)cc1C(=O)Nc1ccc(F)c(F)c1` the EC50 (Hepatitis B virus) was 3.8 µM, the EC90 (Hepatitis B virus) was 9.67 µM and the CC50 [1] was greater than 100 µM. It also gave a CC50 [2] greater than 100 µM, a CC50 [3] greater than 100 µM and a CC50 [4] greater than 100 µM.
In the case of `Cn1cc(C(=O)C(=O)NOC2CCCC2)cc1C(=O)Nc1ccc(F)c(F)c1`, the EC50 (Hepatitis B virus) is reported as 0.56 µM, the EC90 (Hepatitis B virus) is reported as 2.95 µM and the CC50 [1] is reported as no less than 100 µM. The CC50 [2] was 37.9 µM, the CC50 [3] was 80.1 µM and the CC50 [4] was greater than 100 µM.
Compound `C=C1[C@H](CO)[C@@H](O)C[C@@H]1n1cnc2c(=O)[nH]c(N)nc21` has an EC50 (Hepatitis B virus) of 0.0006 µM, an EC90 (Hepatitis B virus) of 0.011 µM and a CC50 [1] of 15.7 µM. The CC50 [2] was greater than 100 µM, the CC50 [3] was greater than 100 µM and the CC50 [4] was greater than 100 µM.
`Cc1c(C(=O)C(=O)Nc2ccccn2)c(C)n(C)c1C(=O)Nc1ccc(F)c(F)c1` showed an EC50 (Hepatitis B virus) of 0.004 µM, an EC90 (Hepatitis B virus) of 0.06 µM and a CC50 [1] greater than 100 µM. The CC50 [2] was 14.6 µM, the CC50 [3] was greater than 100 µM and the CC50 [4] was 83.7 µM.
`Cn1cc(C(=O)C(=O)Nc2nccs2)cc1C(=O)Nc1ccc(F)c(F)c1` showed an EC50 (Hepatitis B virus) of 0.47 µM, an EC90 (Hepatitis B virus) of 4.1 µM and a CC50 [1] greater than 100 µM. It also gave a CC50 [2] greater than 100 µM, a CC50 [3] of 31.2 µM and a CC50 [4] greater than 100 µM.
Work on `Cn1cc(C(=O)C(=O)NCc2ccccc2)cc1C(=O)Nc1ccc(F)c(F)c1` yielded an EC50 (Hepatitis B virus) of 0.41 µM, an EC90 (Hepatitis B virus) of 7.95 µM and a CC50 [1] greater than 100 µM. The CC50 [2] was greater than 100 µM, the CC50 [3] was 62.4 µM and the CC50 [4] was greater than 100 µM.
